The target in data set [1] is Protein kinase C theta type (Homo sapiens, UniProt Q04759). Description: Inhibition of PKCtheta in human HeLa cells lysate pre incubated for 15 mins followed by ATP acyl phosphate probe addition and measured after 10 mins by LC-MS/MS analysis. It counts as subcellular.
The target in data set [2] is Protein kinase C iota type (Homo sapiens) (UniProt P41743). Description: Inhibition of PKCiota in human HeLa cells lysate at 2 uM pre incubated for 15 mins followed by ADP acyl phosphate probe addition and measured after 10 mins by LC-MS/MS analysis relative to control. The following applies: time 25.0 min. The data set is classed as subcellular.
The target of data set [3] is Ribosomal protein S6 kinase alpha-5 (Homo sapiens, UniProt O75582). Briefly: Inhibition of MSK1 domain 1 K1 site in human HeLa cells lysate at 10 uM pre incubated for 15 mins followed by ADP acyl phosphate probe addition and measured after 10 mins by LC-MS/MS analysis relative to control. The data set is classed as subcellular. Particulars: time 25.0 min.
In a further data set the test system is Lewis lung carcinoma. Description: Antitumor activity against mouse LL2 cells allografted in C57Bl/6 mouse assessed as reduction tumor growth at 50 mg/kg, ip administered on day 7 post implantation measured after 17 days. It counts as functional, organism-based. The following applies: time 10.0 day. In short, it runs like this: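 LL/2 cells (1×10^6, in DMEM) were injected s.c. into the right flank of 6-week-old C57Bl/6 mice on day 0. Dosing was 50 mg/kg i.p. twice daily, starting on day 1, 7 or 10 and continuing to day 17; controls received carrier. 6 mice per treated group. Tumors were measured every 2–3 days.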

Data set [4] deals with Cyclin-dependent kinase 16 (Homo sapiens, UniProt Q00536). Briefly: Inhibition of PCTAIRE1 in human HeLa cells lysate at 10 uM pre incubated for 15 mins followed by ADP acyl phosphate probe addition and measured after 10 mins by LC-MS/MS analysis relative to control. The data set is classed as subcellular. Particulars: time 25.0 min.
Data set [5] can be described thus: Half life in Sprague-Dawley rat at 2 mg/kg, po measured up to 8 hrs by LC-MS/MS analysis. It counts as ADME, organism-based. The following applies: in vivo. The method in brief:
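Sprague-Dawley rats given one intravenous dose or one oral dose of 2 mg/kg. Plasma drug concentrations were followed over time, with samples taken out to 8 hr after dosing. PK parameters (clearance, volume of distribution, half-life, oral bioavailability, Cmax) were calculated from these concentration–time data.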

Data set [6] in a line: Toxicity in C57Bl/6 mouse assessed as effect on injection site at 50 mg/kg, ip for 14 days. It counts as organism-based. Particulars: in vivo, 336 h, time 14 day.
The target in another data set is Insulin receptor (Homo sapiens, UniProt P06213). Description: Inhibition of INSR in human HeLa cells lysate at 50 uM pre incubated for 15 mins followed by ADP acyl phosphate probe addition and measured after 10 mins by LC-MS/MS analysis relative to control. Particulars: time 25.0 min. It counts as subcellular.
Data set [7] is described as follows: Toxicity in C57Bl/6 mouse assessed as effect on phosphorus level at 50 mg/kg, ip for 14 days (reference value: 6.8 mg/dl). Particulars: in vivo, 336 h, time 14 day. It counts as organism-based.
Data set [8] has as its target Cyclin-dependent kinase 2 (Homo sapiens, UniProt P24941). Briefly: Inhibition of CDK2 K1 site in human HeLa cells lysate at 2 uM pre incubated for 15 mins followed by ATP acyl phosphate probe addition and measured after 10 mins by LC-MS/MS analysis relative to control. The following applies: time 25.0 min. It counts as subcellular. In short, it runs like this:
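KiNativ profiling in HeLa lysate (5 mg/mL total protein). Lysate incubated 15 min with inhibitor at 50, 10, 2, 0.8 or 0 μM. ATP or ADP acylphosphate probe then added (5 μM final) and reacted 10 min. Reaction stopped with urea and analysed by targeted MS, using up to four fragment ions per kinase peptide-probe conjugate. % inhibition taken against untreated lysate. Run in duplicate.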

A short description of data set [9]: Cardiotoxicity in C57Bl/6 mouse assessed as vasculature instability in heart at 50 mg/kg, ip for 14 days by TUNEL assay. It counts as toxicity, organism-based. Particulars: in vivo, 336 h, time 14 day. In short, it runs like this:
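Mice were dosed i.p. at 50 mg/kg over 14 days. Heart sections from treated and control mice were stained by immunofluorescence for CD31 and by TUNEL, with DNase-treated sections as the TUNEL positive control.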

For data set [10], the target named is Ribosomal protein S6 kinase alpha-1 (Homo sapiens, UniProt Q15418). Briefly: Inhibition of RSK1 domain 2 in human HeLa cells lysate at 10 uM pre incubated for 15 mins followed by ATP acyl phosphate probe addition and measured after 10 mins by LC-MS/MS analysis relative to control. It counts as subcellular. Particulars: time 25.0 min.
For data set [11], the target named is Serine/threonine-protein kinase SMG1 (Homo sapiens, UniProt Q96Q15). Description: Inhibition of SMG1 in human HeLa cells lysate at 10 uM pre incubated for 15 mins followed by ATP acyl phosphate probe addition and measured after 10 mins by LC-MS/MS analysis relative to control. It counts as subcellular. The following applies: time 25.0 min.
Data set [12] is described as follows: Inhibition of MAP3K2/MAP3K3 in human HeLa cells lysate pre incubated for 15 mins followed by ADP acyl phosphate probe addition and measured after 10 mins by LC-MS/MS analysis. The data set is classed as subcellular.
Data set [13] addresses Mitogen-activated protein kinase kinase kinase 2 (Homo sapiens) (UniProt Q9Y2U5). Briefly: Inhibition of MAP3K2 in human HeLa cells lysate at 10 uM pre incubated for 15 mins followed by ADP acyl phosphate probe addition and measured after 10 mins by LC-MS/MS analysis relative to control. It counts as subcellular. The following applies: time 25.0 min.
Data set [14] concerns the target DNA-dependent protein kinase catalytic subunit (Homo sapiens, UniProt P78527). Briefly: Inhibition of PRKDC in human HeLa cells lysate at 2 uM pre incubated for 15 mins followed by ATP acyl phosphate probe addition and measured after 10 mins by LC-MS/MS analysis relative to control. It counts as subcellular. Particulars: time 25.0 min.
Data set [15] addresses Rho-associated protein kinase (Homo sapiens, UniProt O75116+Q13464). Briefly: Inhibition of ROCK1/2 in human HeLa cells lysate pre incubated for 15 mins followed by ATP acyl phosphate probe addition and measured after 10 mins by LC-MS/MS analysis. It counts as subcellular.
Data set [16] is described as follows: Plasma concentration in Sprague-Dawley rat at 2 mg/kg, po measured after 30 mins by LC-MS/MS analysis. It counts as ADME, organism-based.
For data set [17], the target named is Serine/threonine-protein kinase Aurora (Homo sapiens, UniProt Q96GD4+Q9UQB9+O14965). Description: Inhibition of AURA/AURB/AURC in human HeLa cells lysate pre incubated for 15 mins followed by ATP acyl phosphate probe addition and measured after 10 mins by LC-MS/MS analysis. It counts as subcellular. In short, it runs like this: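 KiNativ-type profiling in HeLa lysate (5 mg/mL total protein). Lysate preincubated 15 min with inhibitor at 50, 10, 2, 0.8 or 0 μM, then ATP or ADP acylphosphate probe added (5 μM final) for 10 min. Reaction stopped with urea and analysed by targeted MS, using up to four fragment ions per kinase peptide-probe conjugate. % inhibition calculated against untreated lysate. Duplicate reactions.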

Data set [18] deals with Tyrosine-protein kinase CSK (Homo sapiens, UniProt P41240). Briefly: Inhibition of CSK in human HeLa cells lysate pre incubated for 15 mins followed by ATP acyl phosphate probe addition and measured after 10 mins by LC-MS/MS analysis. It counts as subcellular.
The target of data set [19] is Serine/threonine-protein kinase D2 (Homo sapiens, UniProt Q9BZL6). Briefly: Inhibition of PKD2 in human HeLa cells lysate pre incubated for 15 mins followed by ADP acyl phosphate probe addition and measured after 10 mins by LC-MS/MS analysis. It counts as subcellular.

The values that follow come from ChEMBL document CHEMBL5661979, “Pharmacological inhibition of BMK1 suppresses tumor growth through promyelocytic leukemia protein” (Cancer Cell, 2010).

By IC50 is commonly meant the point on the concentration scale where inhibition reaches its midpoint. One may read the inhibition as the change of the read-out against control, counted positive when it falls. The term half-life denotes the time in which the quantity being followed falls by half. Higher therefore signals slow decline.

Structures are written as SMILES. Calls of active or inactive are those of the source. The calls are words filed in the database; no cut-off is given here. Some results are limits rather than exact numbers.

Sequence of Cyclin-dependent kinase 16 (Q00536 whole entry): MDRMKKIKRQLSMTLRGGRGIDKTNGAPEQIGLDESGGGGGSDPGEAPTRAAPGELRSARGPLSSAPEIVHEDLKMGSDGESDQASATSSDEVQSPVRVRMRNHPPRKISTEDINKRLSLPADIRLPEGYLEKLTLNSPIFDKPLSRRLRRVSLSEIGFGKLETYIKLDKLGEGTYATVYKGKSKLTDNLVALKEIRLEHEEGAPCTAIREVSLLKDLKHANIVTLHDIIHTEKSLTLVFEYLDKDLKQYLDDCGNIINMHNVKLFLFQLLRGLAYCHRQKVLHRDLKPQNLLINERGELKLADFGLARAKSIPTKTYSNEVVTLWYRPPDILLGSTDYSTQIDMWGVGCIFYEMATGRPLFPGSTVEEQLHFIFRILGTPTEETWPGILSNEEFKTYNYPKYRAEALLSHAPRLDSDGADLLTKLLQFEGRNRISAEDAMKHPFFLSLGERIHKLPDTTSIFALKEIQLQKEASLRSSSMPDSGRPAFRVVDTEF
Sequence of Protein kinase C theta type (Q04759 whole entry): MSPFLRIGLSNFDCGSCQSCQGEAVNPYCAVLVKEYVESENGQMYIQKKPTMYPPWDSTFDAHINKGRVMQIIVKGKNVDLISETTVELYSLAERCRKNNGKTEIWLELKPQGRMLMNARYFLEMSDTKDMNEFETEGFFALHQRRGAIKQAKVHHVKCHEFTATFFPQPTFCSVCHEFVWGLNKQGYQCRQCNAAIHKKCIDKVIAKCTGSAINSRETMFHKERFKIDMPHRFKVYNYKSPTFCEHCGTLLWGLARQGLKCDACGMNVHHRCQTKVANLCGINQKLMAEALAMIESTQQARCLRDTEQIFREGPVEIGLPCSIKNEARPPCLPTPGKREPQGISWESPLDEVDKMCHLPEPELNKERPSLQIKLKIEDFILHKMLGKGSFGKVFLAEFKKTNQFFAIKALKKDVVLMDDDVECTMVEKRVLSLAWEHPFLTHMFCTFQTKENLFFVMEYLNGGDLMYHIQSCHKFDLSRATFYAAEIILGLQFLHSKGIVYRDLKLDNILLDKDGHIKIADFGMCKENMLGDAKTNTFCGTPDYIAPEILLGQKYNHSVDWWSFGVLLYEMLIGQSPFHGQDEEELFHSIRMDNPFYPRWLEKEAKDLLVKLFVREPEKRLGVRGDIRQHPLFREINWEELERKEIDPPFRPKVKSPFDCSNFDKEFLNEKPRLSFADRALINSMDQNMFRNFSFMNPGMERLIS
Sequence of Tyrosine-protein kinase CSK (P41240 whole entry): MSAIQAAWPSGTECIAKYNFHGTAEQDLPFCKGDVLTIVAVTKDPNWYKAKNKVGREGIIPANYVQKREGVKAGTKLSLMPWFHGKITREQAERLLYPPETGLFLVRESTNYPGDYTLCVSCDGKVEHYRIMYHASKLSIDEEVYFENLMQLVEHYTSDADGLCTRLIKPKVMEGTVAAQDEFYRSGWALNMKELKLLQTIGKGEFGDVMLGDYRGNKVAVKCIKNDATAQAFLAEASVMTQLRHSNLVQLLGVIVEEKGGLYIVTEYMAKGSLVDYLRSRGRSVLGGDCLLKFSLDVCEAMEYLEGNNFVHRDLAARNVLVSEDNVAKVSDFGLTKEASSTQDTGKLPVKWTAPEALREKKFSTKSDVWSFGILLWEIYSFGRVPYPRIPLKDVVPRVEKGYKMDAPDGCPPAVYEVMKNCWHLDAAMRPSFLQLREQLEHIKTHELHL
Sequence of Ribosomal protein S6 kinase alpha-1 (Q15418 whole entry, the tested form may be a part): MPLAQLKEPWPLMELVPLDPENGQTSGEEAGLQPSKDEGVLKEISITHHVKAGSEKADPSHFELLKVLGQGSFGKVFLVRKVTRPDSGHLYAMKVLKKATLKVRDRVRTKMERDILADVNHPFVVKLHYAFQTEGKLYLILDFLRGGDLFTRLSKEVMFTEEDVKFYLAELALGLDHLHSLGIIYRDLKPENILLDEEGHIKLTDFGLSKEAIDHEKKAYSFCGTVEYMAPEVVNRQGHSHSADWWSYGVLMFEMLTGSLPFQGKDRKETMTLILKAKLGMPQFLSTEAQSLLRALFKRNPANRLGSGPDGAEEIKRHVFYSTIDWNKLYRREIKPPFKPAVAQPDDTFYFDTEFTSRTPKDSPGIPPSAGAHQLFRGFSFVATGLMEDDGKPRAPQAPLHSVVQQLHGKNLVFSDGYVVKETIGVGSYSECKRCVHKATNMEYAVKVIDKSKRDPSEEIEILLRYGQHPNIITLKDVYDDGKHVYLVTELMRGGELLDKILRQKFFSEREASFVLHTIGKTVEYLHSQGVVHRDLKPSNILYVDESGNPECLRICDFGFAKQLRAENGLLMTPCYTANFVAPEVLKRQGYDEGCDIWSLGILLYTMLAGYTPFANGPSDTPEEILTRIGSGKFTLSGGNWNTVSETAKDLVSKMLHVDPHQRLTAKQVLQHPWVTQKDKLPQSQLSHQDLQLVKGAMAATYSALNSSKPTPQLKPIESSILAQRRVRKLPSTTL
Sequence of Ribosomal protein S6 kinase alpha-5 (O75582 whole entry, looked up, the tested form may be a part): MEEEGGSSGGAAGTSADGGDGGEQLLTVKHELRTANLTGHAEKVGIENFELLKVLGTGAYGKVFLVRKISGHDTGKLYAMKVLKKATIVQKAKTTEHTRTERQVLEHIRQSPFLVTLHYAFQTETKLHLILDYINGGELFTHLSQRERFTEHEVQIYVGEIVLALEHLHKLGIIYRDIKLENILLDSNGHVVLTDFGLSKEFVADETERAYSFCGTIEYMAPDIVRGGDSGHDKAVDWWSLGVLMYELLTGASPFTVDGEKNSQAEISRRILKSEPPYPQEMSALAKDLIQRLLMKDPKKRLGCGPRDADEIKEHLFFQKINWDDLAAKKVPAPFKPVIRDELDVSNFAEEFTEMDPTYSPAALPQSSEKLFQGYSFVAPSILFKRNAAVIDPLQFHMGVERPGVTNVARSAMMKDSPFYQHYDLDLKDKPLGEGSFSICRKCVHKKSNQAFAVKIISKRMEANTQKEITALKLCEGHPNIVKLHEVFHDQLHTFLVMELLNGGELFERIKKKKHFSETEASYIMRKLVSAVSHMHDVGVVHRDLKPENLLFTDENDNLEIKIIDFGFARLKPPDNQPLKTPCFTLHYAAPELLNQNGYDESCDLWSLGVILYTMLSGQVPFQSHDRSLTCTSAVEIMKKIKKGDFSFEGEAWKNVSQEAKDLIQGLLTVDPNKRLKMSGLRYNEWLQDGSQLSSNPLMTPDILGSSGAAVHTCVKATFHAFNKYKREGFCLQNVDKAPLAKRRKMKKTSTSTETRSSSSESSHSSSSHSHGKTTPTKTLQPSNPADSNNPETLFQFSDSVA
Sequence of Serine/threonine-protein kinase D2 (Q9BZL6 whole entry): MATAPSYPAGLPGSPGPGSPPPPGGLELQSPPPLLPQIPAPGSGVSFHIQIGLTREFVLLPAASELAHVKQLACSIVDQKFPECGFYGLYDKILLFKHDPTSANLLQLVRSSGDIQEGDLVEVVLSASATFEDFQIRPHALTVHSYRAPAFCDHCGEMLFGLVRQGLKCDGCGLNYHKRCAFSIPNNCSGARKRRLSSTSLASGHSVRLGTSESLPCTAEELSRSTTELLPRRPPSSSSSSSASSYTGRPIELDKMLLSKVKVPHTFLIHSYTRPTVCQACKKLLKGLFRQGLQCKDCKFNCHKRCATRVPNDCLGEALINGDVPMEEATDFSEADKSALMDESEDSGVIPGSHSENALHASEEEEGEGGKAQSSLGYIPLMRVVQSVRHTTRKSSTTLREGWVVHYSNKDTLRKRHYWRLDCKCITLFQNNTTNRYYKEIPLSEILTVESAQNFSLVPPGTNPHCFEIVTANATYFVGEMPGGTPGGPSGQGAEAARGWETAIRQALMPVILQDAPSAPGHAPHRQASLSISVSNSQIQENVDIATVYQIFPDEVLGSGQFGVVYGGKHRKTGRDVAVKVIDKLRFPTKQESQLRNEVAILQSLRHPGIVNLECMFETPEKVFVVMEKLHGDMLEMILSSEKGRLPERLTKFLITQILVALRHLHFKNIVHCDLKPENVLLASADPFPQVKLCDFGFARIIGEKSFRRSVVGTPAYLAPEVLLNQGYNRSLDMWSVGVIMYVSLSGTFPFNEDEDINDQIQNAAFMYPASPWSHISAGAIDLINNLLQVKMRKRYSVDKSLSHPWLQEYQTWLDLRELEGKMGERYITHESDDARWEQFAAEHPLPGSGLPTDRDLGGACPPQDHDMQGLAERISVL
Sequence of Mitogen-activated protein kinase kinase kinase 2 (Homo sapiens) (Q9Y2U5 whole entry): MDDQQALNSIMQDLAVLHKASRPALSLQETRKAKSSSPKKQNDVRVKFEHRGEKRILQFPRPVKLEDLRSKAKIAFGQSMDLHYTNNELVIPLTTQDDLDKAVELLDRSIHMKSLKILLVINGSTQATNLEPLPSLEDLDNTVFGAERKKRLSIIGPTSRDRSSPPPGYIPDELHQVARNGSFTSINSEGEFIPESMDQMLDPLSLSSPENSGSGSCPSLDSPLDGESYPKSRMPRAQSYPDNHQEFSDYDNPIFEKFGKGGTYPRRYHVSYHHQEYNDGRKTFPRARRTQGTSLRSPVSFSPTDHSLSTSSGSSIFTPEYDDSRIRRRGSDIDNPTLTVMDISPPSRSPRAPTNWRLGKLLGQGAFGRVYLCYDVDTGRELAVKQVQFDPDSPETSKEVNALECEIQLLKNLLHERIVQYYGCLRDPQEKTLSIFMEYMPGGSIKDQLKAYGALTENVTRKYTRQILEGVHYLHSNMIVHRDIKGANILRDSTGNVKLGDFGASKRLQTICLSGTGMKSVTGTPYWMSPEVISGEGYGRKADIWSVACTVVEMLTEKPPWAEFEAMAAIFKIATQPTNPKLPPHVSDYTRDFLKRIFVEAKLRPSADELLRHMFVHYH

For `CCOc1cc(N2CCC(O)CC2)ccc1Nc1ncc2c(n1)N(C)c1ccccc1C(=O)N2C`, the IC50 in data set [1], in data set [12], in data set [15], in data set [17], in data set [18] and in data set [19] was over 50 µM each time. Also, the inhibition is 18.9% in data set [2]; 1.8% in data set [3]; 20.8% in [4]; -6.5% at Insulin receptor; -2.9% in data set [8]; 20.9% in [10]. The inhibition was found to be 3.9% in data set [11], 36.2% in data set [13] and 0.6% in data set [14]. The result in the data set with Lewis lung carcinoma was Active. In data set [5], this compound had a half-life of 3.4 h. Besides, the Activity result in data set [6] is “Non-Toxic”; in [7], 6.4 mg/dL; in [9] it was “Non-Toxic”. Besides, the concentration at 0.5 h in data set [16] was about 500 nM.
